CAL PDZ FP-1: inhibitors of human CAL PDZ peptide binding; inhibition, % at 20 µM; AID 504414; purified CAL PDZ, TMR-peptide fluorescence polarization, 1 h; 0.02% of 330,000 active; Q9HD26;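 active means highest replicate inhibition of at least 40%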
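System: purified tagged CAL PDZ domain construct (CerCALP). Schedule: 1 h incubation at room temperature before polarization reading. Medium: 25 mM sodium phosphate pH 7.4, 150 mM NaCl, TCEP, IgG, Thesit. Read-out: percent inhibition from loss of millipolarization. Measured by: FP readout, S and P plane fluorescence. Probe or stimulus: fluorescent TMR peptide probe.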
CAL PDZ FP-2: inhibitors of human CAL PDZ peptide binding; Q9HD26; purified CAL PDZ, TMR-peptide fluorescence polarization, 1 h; inhibition, % at 24.9 µM; 0.92% of 300,000 active; AID 602252;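 active means mean inhibition of at least 30% with at least half of replicates also reaching 30%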
Rtt109 HAT inh: inhibitors of Candida albicans Rtt109/Vps75 histone acetyltransferase; purified Rtt109/Vps75, ThioGlo CoA-SH fluorescence, 4 h; 0.16% of 330,000 active; inhibition, % at 34.9 µM; Q5AAJ8;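 active means inhibition of at least 50% in every replicate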
ALR inh: inhibitors of human sulfhydryl oxidase ALR | 3.8% of 290,000 active | P55789 | purified ALR, DTT oxidation, H2O2 HRP-luminol luminescence | inhibition, % (no concentration beside the values);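 active means mean replicate inhibition above about 79%, with every replicate also reaching it, limit read from the data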
Target sequence (P55789 whole entry, looked up): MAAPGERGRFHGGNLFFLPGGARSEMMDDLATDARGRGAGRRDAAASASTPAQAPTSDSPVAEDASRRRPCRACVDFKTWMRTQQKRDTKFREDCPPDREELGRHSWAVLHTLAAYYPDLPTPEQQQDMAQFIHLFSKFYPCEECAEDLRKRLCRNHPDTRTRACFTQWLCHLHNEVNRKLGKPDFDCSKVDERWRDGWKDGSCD
DYRK1A inh: inhibitors of rat Dyrk1A kinase; Q63470; ADP-Glo luminescence, NFATc1 peptide; inhibition, % at 12.5 µM; 0.43% of 310,000 active; in the data active means inhibition above about 50%
Hits are given with their value; i = inactive; ? = inconclusive; nt = no result given; + = active, no number. A selection: hits, their analogues and other compounds. The true share with any hit is near 4.3%.

SMILES	CAL PDZ FP-1	CAL PDZ FP-2	Rtt109 HAT inh	ALR inh	DYRK1A inh
CC(/C=N/n1c(-c2ccccn2)n[nH]c1=S)=C\c1ccccc1	nt	nt	nt	96	nt
COc1cc(OC)nc(NC(=O)CN2CCN(c3ccc(F)cc3)CC2)n1	i	nt	i	98	i
O=C(C[C@H]1C[C@H](C(=O)N2CCCCC2)[C@@]2(CCc3ccccc3)c3[nH]c4ccc(Cl)cc4c3CCN2C1=O)NCc1ccco1	i	i	i	nt	nt
COc1ccccc1C(=O)NCCC(=O)NCCOc1ccccc1	i	nt	i	i	nt
CCN(CC)c1ccc2ccc(=O)oc2c1	i	i	i	98	i
Cc1ccc(C(=O)N2CCCC(Nc3ccc(F)c(F)c3)C2)cn1 (stereo not drawn)	i	i	i	i	i
Cc1c(-n2c(SCC(N)=O)nc3ccccc3c2=O)c(=O)n(-c2ccccc2)n1C	i	i	i	i	i
C/C(=N\NC(=O)c1ccncc1)c1ccc(N2CCOCC2)cc1	i	i	i	i	nt
CCn1ncc(/C=N/N=C2\CCC3C4CCc5cc(O)ccc5C4CCC23C)c1C (stereo not drawn)	i	46	i	i	i
Cc1ccccc1C(=O)N(CC(=O)Nc1sc(C)c(C)c1C(N)=O)C1CCCC1	i	i	i	i	i
CN/C=C1\C(=O)C(C)(C)Oc2ccc3ccc(=O)oc3c21	i	i	i	i	i
COc1ccc(S(=O)(=O)NCCS(=O)(=O)N2CCN(c3ccccc3)CC2)cc1	i	i	i	i	i
CCOC(=O)C(CC)(CCC(=O)O)c1csc(Nc2ccc(C)cc2)n1 (stereo not drawn)	i	i	i	99	i
CC(C)[C@H]1COC(NC2=N[C@@H](C(C)C)CO2)=N1	i	i	i	i	i
O=C(Nc1cccc(NC(=O)c2cccc(Cl)c2)c1)c1cccnc1	i	35.2	i	i	i
Cc1cccc(C(CC(=O)NCc2ccco2)c2ccccc2)c1O (stereo not drawn)	i	+	nt	i	i
O=C(O)c1ccc(/C=C2\SC(=S)N(NC(=O)c3ccccc3[N+](=O)[O-])C2=O)cc1	i	i	i	i	i
O=C(c1ccc(S(=O)(=O)c2ccc(F)cc2)c([N+](=O)[O-])c1)N1CCCCCC1	i	i	i	96.1	i
CCN(CC)CCCN1C(=O)C(O)=C(C(=O)c2ccco2)C1c1ccc(OC(C)C)cc1 (stereo not drawn)	i	87.8	i	i	i
COc1ccc2c(c1OC)C(=O)OC2Nc1nc(-c2cc3ccccc3oc2=O)cs1 (stereo not drawn)	i	i	i	nt	i
Cc1ccc(C2Nc3ccccc3NC3=C2C(=O)OC(C)C3)cc1 (stereo not drawn)	i	i	i	99	i
CCN(CC)c1ccc(N=Cc2c(C)[nH]c3ccccc23)cc1	i	i	i	?	i
O=C(CN(Cc1ccccc1)S(=O)(=O)c1ccc(F)cc1)NCCC1=CCCCC1	i	73	i	i	i
COc1ccc2nc(C)cc(Sc3nc4ccccc4s3)c2c1	i	i	i	99	i
O=S(=O)(Nc1nccs1)c1ccc(Br)cc1	i	i	i	i	i
SMILES	CAL PDZ FP-1	CAL PDZ FP-2	Rtt109 HAT inh	ALR inh	DYRK1A inh
Cc1ccc(C(=O)NCCc2ccc(S(=O)(=O)N3CCCC3)cc2)cc1	i	43.9	i	i	i
COc1ccc(CNC(=O)NC(C)(C)c2cccc(C(C)(C)NC(=O)NCc3ccc(OC)cc3)c2)cc1	i	i	i	i	i
Cc1[nH]n(-c2ccccc2)c(=O)c1/C=N/O	i	i	i	i	i
CC(C)c1ccc(/C=N/Nc2cc(N3CCOCC3)nc(N3CCOCC3)n2)cc1	i	i	i	i	i
COc1ccc2c3c([nH]c2c1)C(C)N(C(C)=O)CC3 (stereo not drawn)	i	i	i	97	i
Cc1[nH]c2ccccc2c1/C=N/NC(N)=S	i	i	i	nt	i
C=CCn1c(C(C)NC(=O)c2cccc(C)c2)n[nH]c1=S (stereo not drawn)	i	i	i	93.0	i
Cc1ccc(C(CC(=O)c2ccco2)SCCO)cc1 (stereo not drawn)	i	i	i	i	i
COc1cc(/C=N\NC(=O)c2ccc(Cn3nc([N+](=O)[O-])c(Cl)c3C)o2)ccc1O	i	i	i	95	i
COc1cc(CC(=O)N(c2ccccc2)c2nc(C)cs2)cc(OC)c1OC	i	i	i	i	i
O=C(/C=C/c1ccccc1)NC(=S)NNC(=O)c1ccco1	i	i	i	i	i
COc1ccc(-n2c(SCC(=O)Nc3ccc(NC(C)=O)cc3)nc3ccccc3c2=O)cc1	i	i	i	nt	i
CCn1c(SCC(=O)Nc2ccc(N(C)C)cc2)nnc1C1CC1	i	nt	i	99	i
O=C(NNc1ccc(O)cc1)c1ccc(Br)cc1	i	i	i	99	i
COC(=O)c1cc(Cl)cc(Cl)c1OS(=O)(=O)N(C)C	i	i	nt	98.9	i
NS(=O)(=O)c1ccc(NC(=O)c2cc(Cl)ccc2Cl)cc1	i	i	i	i	i
CCN(c1ccc(NC(=O)COC(=O)/C=C/c2ccco2)cc1)C(C)C	i	i	i	99	i
Cc1ccc(C2CC(c3cccs3)=NN2C(=O)CCl)cc1 (stereo not drawn)	nt	91	i	i	i

Bioassay records deposited in PubChem BioAssay by Broad Institute.
